Structures can show the parent of a compound that is named as a salt. Where two headings read alike, the source gives them in different places.
Tests used:
[1] = test system: patients with advanced solid tumors; conditions: cited from earlier work; for stable disease (SD) as best response, patients: advanced solid tumors
[2] = test system: HDAC; conditions: pan-HDACI; cited from earlier work
[3] = test system: patients with advanced hematological malignancies; assay: Phase 1 dose escalation, safety and toxicity, Arm 1; conditions: human, in vivo
[4] = Plasma pharmacokinetics of pracinostat; assay type: in vivo, human; conditions: for half-life / Tmax / AUC(0-inf) / Cmax: human, plasma; for AUC(0-inf): AUC0-inf
Procedure, shortened: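 The test compound was given orally at 10–120 mg to patients with hematologic malignancies. AUC0-inf was noncompartmental, t1/2 came from the terminal log-linear phase (≥3 last points), and Cmax/Tmax were read from the curves.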

[5] = in vivo studies; cited from earlier work
[6] = test system: histone H3 acetylation (AcH3) in peripheral blood mononuclear cells; assay: Pharmacodynamics: AcH3 levels in PBMCs; assay type: in vivo, human; conditions: ten subjects; maximal at 3 h post-dose; no dose-dependent increase
[7] = test system: patients with advanced hematological malignancies; assay: Efficacy; assay type: in vivo, human
[8] = cited from earlier work
[9] = po, 40 mg, Day 15, 40 mg oral, n=5, mean±SD
[10] = po, 40 mg, Day 1, 40 mg oral, n=6, mean±SD
[11] = po, 60 mg, Day 1, 60 mg oral, n=3, mean±SD
[12] = po, 60 mg, Day 15, 60 mg oral, n=3, mean±SD
[13] = po, 80 mg, Day 1, 80 mg oral, n=3, mean±SD
[14] = po, 80 mg, Day 15, 80 mg oral, n=3, mean±SD
[15] = po, 100 mg, Day 1, 100 mg oral, n=3, mean±SD
[16] = po, 100 mg, Day 15, 100 mg oral, n=3, mean±SD
[17] = po, 120 mg, Day 1, 120 mg oral, n=6, mean±SD
[18] = po, 120 mg, Day 15, 120 mg oral, n=2, mean

In the case of `CCCCc1nc2cc(/C=C/C(=O)NO)ccc2n1CCN(CC)CC` [Pracinostat, 3-[2-butyl-1-(2-diethylaminoethyl)-1H-benzoimidazol-5-yl]-N-hydroxyacrylami-hydrochloride], the “stable disease (SD) as best response, patients” value ([1]; ref 12) is listed as 32%, the “stable disease (SD) as best response, patients” value ([1]; ref 13) is listed as 21% and the “dose of early emergence of grade 3 TRAEs and DLTs” value ([1]; continuous 5-day dosing every 2 weeks) is listed as 20 mg. The “potency relative to vorinostat” value [2] was “about twice”, the “AEs leading to a dose-interruption, patients” value [3] was 34% and the “AEs leading to a dose-reduction, patients” value [3] was 27%. For the same compound, the “Anemia, treatment-related adverse event, All Grades” value [3] was 5%, the “Anemia, treatment-related adverse event, Grade ≥ 3” value [3] was 5% and the “Anorexia, treatment-related adverse event, All Grades” value [3] was 23%. The “Anorexia, treatment-related adverse event, Grade ≥ 3” value [3] was 2%, the “Constipation, treatment-related adverse event, All Grades” value [3] was 5% and the “Constipation, treatment-related adverse event, Grade ≥ 3” value [3] was 0%. For the same compound, the “Diarrhea, treatment-related adverse event, All Grades” value [3] was 16%, the “Diarrhea, treatment-related adverse event, Grade ≥ 3” value [3] was 2% and the “Elevated ALT, treatment-related adverse event, All Grades” value [3] was 0%. The “Elevated ALT, treatment-related adverse event, Grade ≥ 3” value [3] was 0%, the “Fatigue, treatment-related adverse event, All Grades” value [3] was 41% and the “Fatigue, treatment-related adverse event, Grade ≥ 3” value [3] was 11%. The “Infections, treatment-related adverse event, All Grades” value [3] was 9%, the “Infections, treatment-related adverse event, Grade ≥ 3” value [3] was 9% and the “Nausea, treatment-related adverse event, All Grades” value [3] was 30%. The “Nausea, treatment-related adverse event, Grade ≥ 3” value [3] was 0%, the “Neutropenia, treatment-related adverse event, All Grades” value [3] was 2% and the “Neutropenia, treatment-related adverse event, Grade ≥ 3” value [3] was 2%. For the same compound, the “QTc prolongation, treatment-related adverse event, All Grades” value [3] was 7%, the “QTc prolongation, treatment-related adverse event, Grade ≥ 3” value [3] was 5% and the “Thrombocytopenia, treatment-related adverse event, All Grades” value [3] was 14%. The “Thrombocytopenia, treatment-related adverse event, Grade ≥ 3” value [3] was 11%, the “Vomiting, treatment-related adverse event, All Grades” value [3] was 14% and the “Vomiting, treatment-related adverse event, Grade ≥ 3” value [3] was 0%. The “discontinuation of pracinostat due to an AE, patients” value [3] was 25%, the “patients who experienced a grade ≥ 3 TRAE” value [3] was 20% and the “patients who experienced at least 1 TRAE” value [3] was 77%. The “pracinostat doses at which grade ≥ 3 thrombocytopenia was experienced” value [3] was at least 80 mg, the “DLTs, patients” value ([3]; 28 days) was 13% and the “doses at which DLTs occurred” value ([3]; 28 days) was at least 40 mg. For the same compound, the “recommended phase II dose (RP2D)” value ([3]; po, 28 days) was 60 mg, the “accumulation between Day 1 and Day 15 following repeated dosing” value ([4]; 100-mg dose level) was “moderate accumulation” and the “plasma concentrations relative to IC50 for HDAC 1, 2, and 3” value ([4]; all dose levels) was “above the 50% inhibitory concentration (IC50)”. It also gave a half-life ([4]; oral, 120 mg, prolonged t1/2 reaching, discussion summary) of at most 840 min, a Tmax ([4]; oral, range over dose levels, 40-120 mg, Days 1 and 15) of 0.8 to 1.3 h and a half-life ([4]; oral, mean t1/2, range over dose levels, 40-120 mg, Days 1 and 15) of 420 to 846 min. It also gave an AUC(0-inf) [4, 9] of 477 ± 191 ng·h/mL, a Cmax [4, 10] of 84 ± 34 ng/mL and a Cmax [4, 9] of 64 ± 19 ng/mL. The Tmax [4, 10] was 1.1 ± 0.7 h, the Tmax [4, 9] was 1.3 ± 0.7 h and the half-life ([4]; po, 40 mg, t1/2, Day 1, 40 mg oral, n=6, mean±SD) was 564 ± 210 min. For the same compound, the half-life ([4]; po, 40 mg, t1/2, Day 15, 40 mg oral, n=5, mean±SD) was 642 ± 138 min, the AUC(0-inf) [4, 11] was 948 ± 1140 ng·h/mL and the AUC(0-inf) [4, 12] was 766 ± 746 ng·h/mL. For the same compound, the Cmax [4, 11] was 133 ± 117 ng/mL, the Cmax [4, 12] was 118 ± 135 ng/mL and the Tmax [4, 11] was 1 ± 0.5 h. It also gave a Tmax [4, 12] of 0.8 ± 0.3 h, a half-life ([4]; po, 60 mg, t1/2, Day 1, 60 mg oral, n=3, mean±SD) of 726 ± 138 min and a half-life ([4]; po, 60 mg, t1/2, Day 15, 60 mg oral, n=3, mean±SD) of 708 ± 204 min. For the same compound, the AUC(0-inf) [4, 13] was 1050 ± 803 ng·h/mL, the AUC(0-inf) [4, 14] was 977 ± 459 ng·h/mL and the Cmax [4, 13] was 189 ± 182 ng/mL. It also gave a Cmax [4, 14] of 164 ± 122 ng/mL, a Tmax [4, 13] of 1.3 ± 0.8 h and a Tmax [4, 14] of 1.2 ± 0.3 h. The half-life ([4]; po, 80 mg, t1/2, Day 1, 80 mg oral, n=3, mean±SD) was 420 ± 66 min, the half-life ([4]; po, 80 mg, t1/2, Day 15, 80 mg oral, n=3, mean±SD) was 558 ± 246 min and the AUC(0-inf) [4, 15] was 1170 ± 347 ng·h/mL. For the same compound, the AUC(0-inf) [4, 16] was 1980 ± 682 ng·h/mL, the Cmax [4, 15] was 187 ± 99 ng/mL and the Cmax [4, 16] was 314 ± 143 ng/mL. For the same compound, the Tmax [4, 15] was 1.2 ± 0.3 h, the Tmax [4, 16] was 1 ± 0.5 h and the half-life ([4]; po, 100 mg, t1/2, Day 1, 100 mg oral, n=3, mean±SD) was 504 ± 66 min. It also gave a half-life ([4]; po, 100 mg, t1/2, Day 15, 100 mg oral, n=3, mean±SD) of 822 ± 336 min, an AUC(0-inf) [4, 17] of 1360 ± 725 ng·h/mL and an AUC(0-inf) [4, 18] of 757 ng·h/mL. The Cmax [4, 17] was 202 ± 83 ng/mL, the Cmax [4, 18] was 96 ng/mL and the Tmax [4, 17] was 1.2 ± 0.4 h. For the same compound, the Tmax [4, 18] was 1 h, the half-life ([4]; po, 120 mg, t1/2, Day 1, 120 mg oral, n=6, mean±SD) was 648 ± 180 min and the half-life ([4]; po, 120 mg, t1/2, Day 15, 120 mg oral, n=2, mean) was 846 min. For the same compound, the “effect of AZA administration on PK parameters for pracinostat” value ([4]; in vivo) was “not affected”, the “increased half-life (t1/2) compared to vorinostat” value [5] was 3.3 fold and the “increased oral bioavailability compared to vorinostat” value [5] was 4.1 fold. For the same compound, the “AcH3 levels in PBMCs” value [6] was “increased across all dose levels”, the “PFS of responding AML patient” value ([7]; 80 mg dose level, 11 cycles) was 362 days and the “PFS of responding AML patient” value ([7]; 120 mg dose level, 8 cycles) was 197 days. The progressive disease ([7]; 32 evaluable patients) was 31%, the “responders (CR or CCyR)” value ([7]; 32 evaluable patients) was 6% and the “Median OS” value ([7]; 95% CI: 114.0- NA) was 362 days. The patients who died ([7]; Thirteen patients of 44) was 30%.

In the case of `O=C(CCCCCCC(=O)Nc1ccccc1)NO` [vorinostat], the half-life [8] is given as 1 to 2 h.
